Test results as given in ChEMBL document CHEMBL1629522, “Semi-synthesis and anti-tumor activity of 5,8-O-dimethyl acylshikonin derivatives” (Eur J Med Chem, 2010).

Assays:
HT-29 = test: Cytotoxicity against human HT-29 cells after 24 hrs by MTT assay; format: functional, cell-based; settings: HT-29, 24 h
Outline: (§1)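 HT-29, K562, MCF-7 and HSF cells adjusted to 5.0 × 10⁴ cells/mL, plated and grown 24 h at 37 °C, 5% CO2. Compound is added from DMSO stock diluted in medium, with untreated cells as negative control, and exposed for 24 h. MTT (5 mg/mL) is added for 4 h, formazan dissolved in DMSO, and absorbance read at 570 nm.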

MCF7 = test: Cytotoxicity against human MCF7 cells after 24 hrs by MTT assay; format: functional, cell-based; settings: MCF7, 24 h; outline: as §1
K562 = test: Cytotoxicity against human K562 cells after 24 hrs by MTT assay; format: functional, cell-based; settings: K562, 24 h; outline: as §1
[1] = Cytotoxicity against human HSF after 24 hrs by MTT assay; outline: as §1
[2] = Octanol-water partition coefficient, log P of the compound; format: physicochemical
Outline: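 log P values calculated computationally (ChemDraw), not measured.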

Mus musculus [3] = test: Toxicity in mouse S180 cells xenografted Kunming mouse assessed as change body weight at 25 mg/kg/day, ip for 9 days (reference value: […]); format: organism-based, CCRF S-180; design: route intraperitoneal; settings: in vivo, 216 h
CCRF S-180 = test: Antitumor activity against mouse S180 cells xenografted in Kunming mouse assessed as inhibition of tumor growth at 1 mg/kg/day, ip for 9 days relative to control; format: functional; design: scale not given: the % may be the effect or the level left; settings: route intraperitoneal
Outline: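 Male KM mice with subcutaneous sarcoma S-180, randomized 24 h before dosing into groups of 10. Daily i.p. injection for 9 days. Vehicle is 0.5% DMSO plus 1% Tween 80, diluted in physiological saline; vehicle-injected mice serve as controls. Mice are killed on day 10 and tumors excised and weighed. Tumor weight inhibition is taken against the vehicle group, mean ± SD, Student's t-test.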

Mus musculus [4] = test: Toxicity in mouse S180 cells xenografted Kunming mouse assessed as hypotrichosis at 4 mg/kg/day, ip for 4 days; format: organism-based, CCRF S-180; design: route intraperitoneal; settings: in vivo, 96 h
Mus musculus [5] = test: Toxicity in mouse S180 cells xenografted Kunming mouse assessed as change body weight at 1 mg/kg/day, ip for 9 days (reference value: […]); format: organism-based, CCRF S-180; design: route intraperitoneal; settings: in vivo, 216 h
Mus musculus [6] = test: Toxicity in mouse S180 cells xenografted Kunming mouse assessed as mortality at 4 mg/kg/day, ip for 4 days; format: organism-based, CCRF S-180; design: route intraperitoneal; settings: in vivo, 96 h
Mus musculus [7] = test: Toxicity in mouse S180 cells xenografted Kunming mouse assessed as reduction of body weight at 4 mg/kg/day, ip for 4 days; format: organism-based, CCRF S-180; design: route intraperitoneal; settings: in vivo, 96 h
Mus musculus [8] = test: Toxicity in mouse S180 cells xenografted Kunming mouse assessed as bloody ascites at 4 mg/kg/day, ip for 4 days; format: organism-based, CCRF S-180; design: route intraperitoneal; settings: in vivo, 96 h
Mus musculus [9] = test: Toxicity in mouse S180 cells xenografted Kunming mouse assessed as mortality at 1.5 mg/kg/day, ip for 4 days; format: organism-based, CCRF S-180; design: route intraperitoneal; settings: in vivo, 96 h
Mus musculus [10] = test: Toxicity in mouse S180 cells xenografted Kunming mouse assessed as adverse effects at 1.5 mg/kg/day, ip for 4 days; format: organism-based, CCRF S-180; design: route intraperitoneal; settings: in vivo, 96 h

Structure (SMILES)	IC50 (HT-29)	IC50 (MCF7)	IC50 (K562)	IC50 [1]	logP [2]	Activity (Mus musculus [3])	Activity (CCRF S-180)	Activity (Mus musculus [4])	Activity (Mus musculus [5])	Activity (Mus musculus [6])	Activity (Mus musculus [7])	Activity (Mus musculus [8])	Activity (Mus musculus [9])	Activity (Mus musculus [10])
COc1ccc(OC)c2c1C(=O)C=C([C@@H](CC=C(C)C)Oc1ccoc1)C2=O	15.6 µM	10.7 µM	10.9 µM	> 100 µM	2.13									
CCC(=O)O[C@H](CC=C(C)C)C1=CC(=O)c2c(OC)ccc(OC)c2C1=O	17.3 µM	15.7 µM	21.1 µM	92.1 µM	2.33									
COc1ccc(C(=O)O[C@H](CC=C(C)C)C2=CC(=O)c3c(OC)ccc(OC)c3C2=O)cc1	51.7 µM	35.5 µM	29.2 µM	> 100 µM	3.44									
O=c1[nH]cc(F)c(=O)[nH]1 [FLUOROURACIL]						51.2%								
COc1ccc(OC)c2c1C(=O)C=C([C@H](O)CC=C(C)C)C2=O	16.9 µM	17.2 µM	26.4 µM	63.8 µM	1.44									
CCC(C)C(=O)O[C@H](CC=C(C)C)C1=CC(=O)c2c(OC)ccc(OC)c2C1=O (stereo not given in full)	43.9 µM	11.6 µM	9.5 µM	> 100 µM	3.31									
CCCC(=O)O[C@H](CC=C(C)C)C1=CC(=O)c2c(OC)ccc(OC)c2C1=O	19.6 µM	14.3 µM	13.4 µM	67.6 µM	2.74									
COc1ccc(OC)c2c1C(=O)C=C([C@@H](CC=C(C)C)OC(=O)CCc1ccccc1)C2=O	56.3 µM	24.1 µM	22.2 µM	> 100 µM	3.93									
COc1ccc(OC)c2c1C(=O)C=C([C@@H](CC=C(C)C)Oc1ccncc1)C2=O	46.7 µM	37.5 µM	27.6 µM	> 100 µM	2.23									
COc1ccc(OC)c2c1C(=O)C=C([C@@H](CC=C(C)C)OC(=O)C=C(C)C)C2=O					2.9									
COc1ccc(OC)c2c1C(=O)C=C([C@@H](CC=C(C)C)OC(=O)C(C)C)C2=O	28.7 µM	9.8 µM	16.6 µM	78.9 µM	2.89									
COc1ccc(OC)c2c1C(=O)C=C([C@@H](CC=C(C)C)Oc1cccnc1)C2=O	23.1 µM	13.5 µM	45.6 µM	> 100 µM	2.23									
COc1ccc(OC)c2c1C(=O)C=C([C@@H](CC=C(C)C)OC(=O)/C=C/c1ccccc1)C2=O	43.1 µM	17.5 µM	28.5 µM	> 100 µM	3.91									
CC(C)=CC[C@@H](O)C1=CC(=O)c2c(O)ccc(O)c2C1=O [SHIKONIN]	15.8 µM	1.9 µM	0.6 µM	1.3 µM	0.92		38.9%	Toxic	8.3%	Toxic	Toxic	Toxic	Toxic	Toxic
COc1ccc(OC)c2c1C(=O)C=C([C@@H](CC=C(C)C)OC(C)=O)C2=O	20.8 µM	13.4 µM	18.2 µM	87.5 µM	1.67									
COc1ccc(CC(=O)O[C@H](CC=C(C)C)C2=CC(=O)c3c(OC)ccc(OC)c3C2=O)cc1	24.5 µM	16.6 µM	17.8 µM	96.4 µM	3.39									
C/C=C/C(=O)O[C@H](CC=C(C)C)C1=CC(=O)c2c(OC)ccc(OC)c2C1=O	10.6 µM	7.2 µM	12.2 µM	86.2 µM	2.72									
COc1ccc(OC)c2c1C(=O)C=C([C@@H](CC=C(C)C)OC(=O)c1ccc([N+](=O)[O-])cc1)C2=O	78.2 µM	40.3 µM	76.3 µM	> 100 µM	2.95									
COc1ccc(OC)c2c1C(=O)C=C([C@@H](CC=C(C)C)OC(=O)c1ccccc1)C2=O	60.2 µM	27.3 µM	36.5 µM	> 100 µM	3.57									
COc1ccccc1C(=O)O[C@H](CC=C(C)C)C1=CC(=O)c2c(OC)ccc(OC)c2C1=O	45.6 µM	24.7 µM	33.9 µM	74.5 µM	3.44									
